Columns and labels:
Details in all cases: in vivo
Rattus norvegicus [1] = species on record: Rattus norvegicus; test: Mean urinary output in rats (Control/Drug treatment; value 23.3/29.9; assay type: ADME, organism-based, Urine
Rattus norvegicus [2] = species on record: Rattus norvegicus; test: Mean sodium excretion in rats (Control/Drug treatment value); value 0.52/2.02; assay type: ADME, organism-based
Rattus norvegicus [3] = species on record: Rattus norvegicus; test: Mean urinary output in rats (Control/Drug treatment value); value 24.0/36.5; assay type: ADME, organism-based, Urine
Summary of the method: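 Water-loaded male Sprague-Dawley rats (HC/CFY, 175-200 g), eight per group, deprived of food and water 18 h. Single oral gavage of 20-25 mg/kg (some 10 mg/kg) in 1% CMC/0.1% Tween 80, then distilled water 2.5 mL/100 g bw po. Cumulative urine over 6 h in metabolic cages; mean mL/6 h/kg bw vs vehicle group.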

Compound	V (Rattus norvegicus [1])	Na (Rattus norvegicus [2])	V (Rattus norvegicus [3])
CCN1c2nc(C(F)(F)F)c(C(F)(F)F)nc2C(N)=NS1(=O)=O	1.3	–	–
CCc1nc2c(nc1C)C(N)=NS(=O)(=O)N2C	–	3.9	1.5
